Entries after “also recorded” stand apart in the source; their conditions may differ. Where a SMILES comes first, the peptide text is derived from it. The star is where a group is joined. Cbz = O=C(OCc1ccccc1)*; CHN2 = [N-]=[N+]=C*
How the values were obtained:
IdeS [1] = target: T1, IdeS (Streptococcus pyogenes, UniProt Q9F1R7); conditions: cited from earlier work
T1 sequence (Q9F1R7 30-339): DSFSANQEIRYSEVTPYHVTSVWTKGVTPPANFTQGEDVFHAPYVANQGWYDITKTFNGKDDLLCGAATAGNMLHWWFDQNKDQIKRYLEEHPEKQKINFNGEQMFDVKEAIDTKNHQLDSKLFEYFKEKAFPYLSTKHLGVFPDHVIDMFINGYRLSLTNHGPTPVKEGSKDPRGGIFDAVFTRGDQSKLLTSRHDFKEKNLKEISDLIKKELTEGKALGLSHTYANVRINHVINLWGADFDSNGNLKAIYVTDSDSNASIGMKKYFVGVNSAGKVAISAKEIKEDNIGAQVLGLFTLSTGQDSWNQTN

[2] = target: T2, streptococcal cysteine protease SpeB (Streptococcus pyogenes serotype M1, UniProt P0C0J1); experiment: SpeB activity assay; assay type: biochemical, S. pyogenes; conditions: SpeB 0.28 μM, 4.8 × 10^3 molar excess of peptide/analogue
T2 sequence (P0C0J1 146-398): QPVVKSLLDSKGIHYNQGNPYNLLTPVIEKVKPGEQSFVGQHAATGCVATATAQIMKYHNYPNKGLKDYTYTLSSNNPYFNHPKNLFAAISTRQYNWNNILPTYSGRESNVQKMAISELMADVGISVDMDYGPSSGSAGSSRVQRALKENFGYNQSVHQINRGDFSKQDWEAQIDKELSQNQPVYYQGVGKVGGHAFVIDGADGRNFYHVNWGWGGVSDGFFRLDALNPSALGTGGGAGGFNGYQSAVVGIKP
Method in brief: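 SpeB was purified from S. pyogenes strain 5448 culture medium by ammonium sulfate precipitation and ion exchange. It was activated with 2 mM DTT for 30 min at 37 °C, and active amount was set by E-64 active-site titration. Enzyme was preincubated 15 min at RT with test compound (stock 30 mM in 50% DMSO/phosphate pH 7.4). BPFA was then added (1 mM solution, 0.1 M phosphate pH 6) and OD405 change recorded. Triplicates.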

papain [3] = target: T3, papain (Carica papaya, UniProt P00784); experiment: Papain activity assay; assay type: biochemical; conditions: papain 0.9 μM, 4.8 × 10^3 molar excess of peptide/analogue
T3 sequence (P00784 134-345): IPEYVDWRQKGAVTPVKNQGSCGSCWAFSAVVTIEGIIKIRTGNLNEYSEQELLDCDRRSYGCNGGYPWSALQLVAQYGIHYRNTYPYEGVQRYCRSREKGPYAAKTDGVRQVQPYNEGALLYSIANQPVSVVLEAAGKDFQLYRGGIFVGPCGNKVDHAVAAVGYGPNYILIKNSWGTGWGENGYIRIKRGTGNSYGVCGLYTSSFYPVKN
Method in brief: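 Papain was taken up in pH 6.2 phosphate buffer with EDTA and DTT. It was preincubated 10 min at RT with test compound (stock 30 mM in 50% DMSO/phosphate pH 6.2). Substrate (stock 100 mM in DMSO) was added, then 2 h at 37 °C. Reactions were stopped with glacial acetic acid and cleavage read as Abs405. Duplicates were run on two separate occasions.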

papain [4] = target: T3, papain; experiment: Determination of inhibition constants; assay type: biochemical; conditions: 5 μM papain, Nα-benzoyl-DL-arginine 4-nitroanilide 0.25-6 mM
Method in brief: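 Initial velocities were measured with or without inhibitor at Nα-benzoyl-DL-arginine 4-nitroanilide 6, 3, 1, 0.5 or 0.25 mM and 5 μM papain. Ki was derived by nonlinear regression fitted to a competitive inhibition model.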

IdeS [5] = target: T1, IdeS; assay type: biochemical; conditions: for inhibitory activity toward IdeS (Figure 4): IdeS 0.8 μM, 4.8 × 10^3 molar excess of peptide/analogue, IgG1 substrate
Method in brief: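 Recombinant His-Trx-IdeS was expressed in E. coli BL21, the tag removed with TEV protease, and purified by Ni2+-resin and size exclusion. Enzyme was preincubated with test compound (stock 30 mM in 50% DMSO/phosphate pH 7.4) 15 min at RT. Human IgG1 was added, then 20 min at 37 °C, stopped with iodoacetamide. Protein A-CM5 SPR was read at 190 s post-injection against no-enzyme controls, converted to fraction active IdeS via a standard curve. Triplicates.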

SMILES | inhibition of IdeS by known inhibitors (IdeS [1]) | inhibitory effect on SpeB activity (Figure 5A) [2] | inhibitory effect on papain activity (Figure 5B) (papain [3]) | inhibitory activity toward IdeS (Figure 4) (IdeS [5]) | also measured
CC(C)C[C@H](NC(=O)C1OC1C(=O)O)C(=O)NCCCCN=C(N)N (stereo in doubt) [E64, 1-[N-[(3-trans-carboxyoxirane-2-carbonyl)-L-leucyl]amino]-4-guanidinobutane] | not inhibited | – | – | – | –
CC(C)C[C@H](N)C(=O)NCC(=O)N1CCC[C@@H](N2CCC[C@H]2C(N)=O)C1 [(R)-LGpipP] | – | inhibited SpeB activity | most active analogue | – | –
CC(C)C[C@H](N)C(=O)N1CCC[C@@H](NCC(N)=O)C1 [(R)-LpipG, (−)-2-[(1-L-Leucinyl-(R)-piperidin-3-yl)amino]acetamide] | – | do not inhibit SpeB | hardly affecting papain | most potent inhibitors; also recorded: potent inhibitors of IdeS | effect on initial velocities of papain activity (papain [4]): remained unchanged
NC(=O)[C@@H]1CCCN1C(=O)CN[C@@H]1CCCNC1 [(R)-pipGP] | – | no inhibitory activity | even more active toward papain | most potent inhibitors; also recorded: most active inhibitors of IdeS | –
CC(C)C[C@H](N)C(=O)NCC(=O)N1CCC[C@H](N2CCC[C@H]2C(N)=O)C1 [(S)-LGpipP] | – | inhibited SpeB activity | – | – | –
CCN(CC(N)=O)[C@H]1CCCN(C(=O)[C@H](CC(C)C)NC(=O)[C@@H](N)CC(C)C)C1 [(S)-LLpipEtG] | – | clearly improved degree of inhibition | – | – | –
CC(C)C[C@H](N)C(=O)N1CCC[C@H](NCC(=O)N2CCC[C@H]2C(N)=O)C1 [(S)-LpipGP] | – | no inhibitory activity | even more active toward papain | most potent inhibitors; also recorded: most active inhibitors of IdeS | –
NC(=O)CN[C@H]1CCCNC1 [(S)-pipG, (+)-2-((S)-Piperidin-3-ylamino)acetamide] | – | do not inhibit SpeB | hardly affecting papain | most potent inhibitors; also recorded: potent inhibitors of IdeS | effect on initial velocities of papain activity (papain [4]): remained unchanged; ligand efficiency (LE) for IdeS inhibition (IdeS [5]; binding energy per atom considered): most favorable peptide analogue in the series
NC(=O)[C@@H]1CCCN1C(=O)CN[C@H]1CCCNC1 [(S)-pipGP] | – | – | – | most potent inhibitors | –
Cc1ccc(S(=O)(=O)N[C@@H](CCCCN)C(=O)CCl)cc1 [TLCK, tosyl lysyl chloromethyl ketone] | reported to inhibit IdeS | – | – | – | –
Cc1ccc(S(=O)(=O)N[C@@H](Cc2ccccc2)C(=O)CCl)cc1 [TPCK, tosyl phenylalanyl chloromethyl ketone] | reported to inhibit IdeS | – | – | – | –
CC(C)CC(NC(=O)OCc1ccccc1)C(=O)NC(C(=O)NCC(=O)C=[N+]=[N-])C(C)C (stereo not drawn) [Z-LVG CHN2, N-benzyloxycarbonyl-leucyl-valyl-glycine diazomethylketone] (Cbz-Leu-Val-Gly-CHN2; configuration not given here) | reported to inhibit IdeS | – | – | – | –
